Test results as given in ChEMBL document CHEMBL3244123, “Isoquinolines. 5. Synthesis and antiarrhythmic activity of benzylisoquinoline derivatives” (J Med Chem, 1977).
The source made the active and inactive calls. No cut-off for these calls is given here.

Legend:
Mus musculus [1] = test: Antiarrhythmic activity in Swiss albino mouse assessed as protection against chloroform-induced ventricular fibrillation at 100 mg/kg, sc administered 20 mins prior to challenge; type: functional, organism-based; parameters: dose 100 mg/kg; conditions: Heart
How it was run: (§1)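 Female Swiss albino mice, groups of ten, received drug in 0.9% saline sc at 100 mg/kg; dose raised to 200 mg/kg when neither protection nor toxicity appeared. After 20 min, mice were exposed to chloroform vapour. Absence of ventricular fibrillation counted as protection, reported as number protected of ten.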

Mus musculus [2] = test: Antiarrhythmic activity in Swiss albino mouse assessed as protection against chloroform-induced ventricular fibrillation at 200 mg/kg, sc administered 20 mins prior to challenge; type: functional, organism-based; parameters: dose 200 mg/kg; conditions: Heart; how it was run: as §1
Mus musculus [3] = test: Toxicity in Swiss albino mouse assessed as ataxia at 100 mg/kg, sc measured up to 20 mins; type: organism-based; parameters: dose 100 mg/kg, route subcutaneous; conditions: in vivo
How it was run: (§2)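 Female Swiss albino mice, ten per dose, were given drug in 0.9% saline sc and watched for 20 min before chloroform challenge. Ataxia, convulsions, loss of righting reflex and death were each reported as number of animals affected of ten.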

Mus musculus [4] = test: Toxicity in Swiss albino mouse assessed as convulsions at 100 mg/kg, sc measured up to 20 mins; type: organism-based; parameters: dose 100 mg/kg, route subcutaneous; conditions: in vivo; how it was run: as §2
Mus musculus [5] = test: Toxicity in Swiss albino mouse assessed as loss of righting reflex at 100 mg/kg, sc measured up to 20 mins; type: organism-based; parameters: dose 100 mg/kg, route subcutaneous; conditions: in vivo; how it was run: as §2
Mus musculus [6] = test: Toxicity in Swiss albino mouse assessed as mortality at 100 mg/kg, sc measured up to 20 mins; type: organism-based; parameters: dose 100 mg/kg, route subcutaneous; conditions: in vivo; how it was run: as §2
Mus musculus [7] = test: Toxicity in Swiss albino mouse assessed as ataxia at 200 mg/kg, sc measured up to 20 mins; type: organism-based; parameters: dose 200 mg/kg, route subcutaneous; conditions: in vivo; how it was run: as §2
Mus musculus [8] = test: Toxicity in Swiss albino mouse assessed as convulsions at 200 mg/kg, sc measured up to 20 mins; type: organism-based; parameters: dose 200 mg/kg, route subcutaneous; conditions: in vivo; how it was run: as §2
Mus musculus [9] = test: Toxicity in Swiss albino mouse assessed as loss of righting reflex at 200 mg/kg, sc measured up to 20 mins; type: organism-based; parameters: dose 200 mg/kg, route subcutaneous; conditions: in vivo; how it was run: as §2
Mus musculus [10] = test: Toxicity in Swiss albino mouse assessed as mortality at 200 mg/kg, sc measured up to 20 mins; type: organism-based; parameters: dose 200 mg/kg, route subcutaneous; conditions: in vivo; how it was run: as §2
Canis familiaris [11] = test: Antiarrhythmic activity in beagle dog myocardial infarction model assessed as ventricular ectopic beats at 0.5 mg/kg/min, iv administered as infusion (reference value: 84 to 98 %); type: functional, Canis lupus familiaris, Heart
How it was run: (§3)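 Drug infused iv via a fore limb vein at 0.5 mg/kg/min (as base, in 0.9% saline, pH 6–7) until clearing (ventricular ectopic activity ≤5% for a consecutive 5 min); EKG and vital signs monitored during and after infusion.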

Canis familiaris [12] = test: Antiarrhythmic activity in beagle dog myocardial infarction model assessed as ventricular rate at 0.5 mg/kg/min, iv administered as infusion (reference value: 126 to 221 bpm); type: functional, Canis lupus familiaris, Heart; how it was run: as §3
Canis familiaris [13] = test: Antiarrhythmic activity in beagle dog myocardial infarction model assessed as concentration required for reduction in ventricular ectopic activity to 5% or less for a consecutive 5 min compound administered iv as infusion; type: functional, Canis lupus familiaris, Heart; how it was run: as §3
Canis familiaris [14] = test: Toxicity in beagle dog myocardial infarction model assessed as head tremors compound administered iv as infusion; type: organism-based, Canis lupus familiaris; conditions: in vivo; how it was run: as §3
Canis familiaris [15] = test: Toxicity in beagle dog myocardial infarction model assessed as convulsions compound administered iv as infusion; type: organism-based, Canis lupus familiaris; conditions: in vivo; how it was run: as §3
Canis familiaris [16] = test: Antiarrhythmic activity in beagle dog myocardial infarction model assessed as mean arterial blood pressure at 0.5 mg/kg/min, iv administered as infusion (reference value: 80 to 115 mmHg)
Mus musculus [17] = test: Antiarrhythmic activity in sc dosed Swiss albino mouse assessed as protection against chloroform-induced ventricular fibrillation compound administered 20 mins prior to challenge; type: functional; conditions: Heart
How it was run: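 Female Swiss albino mice, ten per dose, given drug sc in 0.9% saline; screen at 100 mg/kg (raised to 200 mg/kg if neither protection nor toxicity), observed 20 min for toxicity, then exposed to chloroform vapour; absence of ventricular fibrillation counted as protection. Full tests used three log-spaced doses; ED50 with 95% Fieller limits by Berkson minimum logit χ² analysis.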

Mus musculus [18] = test: Toxicity in Swiss albino mouse assessed as ataxia at 138 mg/kg, sc measured up to 20 mins; type: organism-based; parameters: dose 138 mg/kg, route subcutaneous; conditions: in vivo; how it was run: as §2
Mus musculus [19] = test: Toxicity in Swiss albino mouse assessed as convulsions at 138 mg/kg, sc measured up to 20 mins; type: organism-based; parameters: dose 138 mg/kg, route subcutaneous; conditions: in vivo; how it was run: as §2
Mus musculus [20] = test: Toxicity in Swiss albino mouse assessed as loss of righting reflex at 138 mg/kg, sc measured up to 20 mins; type: organism-based; parameters: dose 138 mg/kg, route subcutaneous; conditions: in vivo; how it was run: as §2
Mus musculus [21] = test: Toxicity in Swiss albino mouse assessed as mortality at 138 mg/kg, sc measured up to 20 mins; type: organism-based; parameters: dose 138 mg/kg, route subcutaneous; conditions: in vivo; how it was run: as §2
Mus musculus [22] = test: Antiarrhythmic activity in Swiss albino mouse assessed as protection against chloroform-induced ventricular fibrillation at 47 mg/kg, sc administered 20 mins prior to challenge; type: functional, organism-based; parameters: dose 47 mg/kg; conditions: Heart
How it was run: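 Female Swiss albino mice, ten per dose, received drug in 0.9% saline sc at one of three log-spaced doses. After 20 min, mice were exposed to chloroform vapour. Mice without ventricular fibrillation were scored protected, reported as number protected of ten.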

Mus musculus [23] = test: Toxicity in Swiss albino mouse assessed as ataxia at 47 mg/kg, sc measured up to 20 mins; type: organism-based; parameters: dose 47 mg/kg, route subcutaneous; conditions: in vivo; how it was run: as §2
Mus musculus [24] = test: Toxicity in Swiss albino mouse assessed as loss of righting reflex at 47 mg/kg, sc measured up to 20 mins; type: organism-based; parameters: dose 47 mg/kg, route subcutaneous; conditions: in vivo; how it was run: as §2

| Compound | Activity (Mus musculus [3]) | Activity (Mus musculus [4]) | Activity (Mus musculus [5]) | Activity (Mus musculus [6]) | further results |
| --- | --- | --- | --- | --- | --- |
| CCN(CC)CC(=O)Nc1cc(OC)ccc1Cc1nccc2ccccc12 | Non-toxic | Non-toxic | Non-toxic | Non-toxic | Activity (Mus musculus [1]): inactive; Activity (Mus musculus [2]): inactive; Activity (Mus musculus [7]): Non-toxic; Activity (Mus musculus [8]): Non-toxic; Activity (Mus musculus [9]): Non-toxic; Activity (Mus musculus [10]): Non-toxic |
| CCN(CC)CC(=O)Nc1c(Cc2nccc3ccccc23)ccc(OC)c1OC | Non-toxic | Non-toxic | Non-toxic | Non-toxic | Activity (Canis familiaris [11]): 0%; Activity (Canis familiaris [12]): 135%; Activity (Canis familiaris [13]): 46.5 mg/kg; Activity (Canis familiaris [14]): 6.25 mg/kg; Activity (Canis familiaris [15]): 15.75 mg/kg; Activity (Canis familiaris [16]): 90% |
| CCN(CC)CC(=O)Nc1cc(OC)c(OC)cc1Cc1nccc2cc(OC)c(OC)cc12 | Non-toxic | Non-toxic | Non-toxic | Non-toxic | – |
| CCN(CC)CC(=O)Nc1cc(OC)ccc1C.Cl | – | – | – | – | Activity (Mus musculus [7]): Non-toxic; Activity (Mus musculus [8]): Non-toxic; Activity (Mus musculus [9]): Non-toxic; Activity (Mus musculus [10]): Non-toxic |
| CCNCC(=O)Nc1c(Cc2nccc3ccccc23)ccc(OC)c1OC | Non-toxic | Non-toxic | Non-toxic | Non-toxic | Activity (Canis familiaris [11]): 0%; Activity (Canis familiaris [13]): 10 mg/kg; Activity (Canis familiaris [16]): 85% |
| COc1ccc(Cc2nccc3ccccc23)c(NC(=O)C(C)N)c1OC (centres undefined) | Non-toxic | Non-toxic | Non-toxic | Non-toxic | – |
| CCN(CC)CC(=O)Nc1c(C)cccc1C [LIDOCAINE] | Toxic | Toxic | Toxic | Non-toxic | Activity (Mus musculus [1]): Active |
| CCNCC(=O)Nc1cc(OC)c(OC)cc1Cc1nccc2cc(OC)c(OC)cc12 | – | Non-toxic | Non-toxic | Non-toxic | – |
| COc1ccc(Cc2nccc3ccccc23)c(NC(=O)CN)c1OC | Non-toxic | Non-toxic | Non-toxic | Non-toxic | – |
| CCN(CC)CC(=O)Nc1c(CC2c3ccccc3CCN2C)ccc(OC)c1OC.Cl (centres undefined) | – | – | – | – | ED50 (Mus musculus [17]): 147 mg/kg; Activity (Mus musculus [18]): Non-toxic; Activity (Mus musculus [19]): Non-toxic; Activity (Mus musculus [20]): Non-toxic; Activity (Mus musculus [21]): Non-toxic |
| CCN(CC)CC(=O)Nc1cc(OC)c(OC)cc1Cc1nccc2ccccc12 | – | Non-toxic | Non-toxic | Non-toxic | – |
| COc1ccc(CC2c3cc(OC)c(OC)cc3CCN2C)cc1OC (racemic) [LAUDANOSINE] | Toxic | Toxic | Non-toxic | Toxic | Activity (Mus musculus [1]): inactive; Activity (Mus musculus [22]): inactive; Activity (Mus musculus [23]): Non-toxic; Activity (Mus musculus [24]): Non-toxic |
| CCN(CC)CC(=O)Nc1cc(OC)c(OC)cc1C.Cl | Non-toxic | Non-toxic | Non-toxic | Non-toxic | Activity (Mus musculus [1]): inactive; Activity (Mus musculus [7]): Non-toxic; Activity (Mus musculus [8]): Non-toxic; Activity (Mus musculus [9]): Non-toxic; Activity (Mus musculus [10]): Non-toxic |
| COc1ccc(Cc2nccc3cc(OC)c(OC)cc23)cc1OC [PAPAVERINE] | – | Non-toxic | Non-toxic | Non-toxic | – |
